Data: ChEMBL document CHEMBL1671800, “Synthesis and antimycobacterial properties of N-substituted 6-amino-5-cyanopyrazine-2-carboxamides” (2011)
≈ marks a conversion by molar mass, not a printed value. Calls of active or inactive are those of the source. The rule behind the calls is not given here.

Experiments:
Trichosporon beigelii [1] = assay: Antifungal activity against Trichosporon beigelii 1188 after 24 hrs by broth microdilution method; assay type: functional; conditions: Trichosporon beigelii, 1188, 24 h
Procedure, shortened: (§1)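 Broth microdilution. Compounds in DMSO were diluted twofold in RPMI 1640 with glutamine, buffered to pH 7.0 with MOPS. Final DMSO was at most 2.5% (v/v). Plates were incubated statically, in the dark and humid, at 35 °C and read at 24 and 48 h.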

Aspergillus fumigatus [2] = assay: Antifungal activity against Aspergillus fumigatus 231 after 24 hrs by broth microdilution method; assay type: functional; conditions: Aspergillus fumigatus, 231, 24 h; procedure, shortened: as §1
Candida albicans [3] = assay: Antifungal activity against Candida albicans ATCC 44859 after 48 hrs by broth microdilution method; assay type: functional; conditions: ATCC 44859, 48 h; procedure, shortened: as §1
Mycobacterium avium [4] = assay: Antimycobacterial activity against Mycobacterium avium CNCTC My 80/72 after 14 days by microdilution method; assay type: functional; conditions: CNCTC My 80/72, 336 h
Procedure, shortened: (§2)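 Compounds in DMSO were diluted in Šula's semisynthetic medium, pH 5.5, to final 200–3.125 μg/mL, with DMSO at most 1% (v/v). Mycobacteria were added as a suspension in isotonic saline and grown at 37 °C. MIC was read visually after 14 days as the lowest concentration inhibiting growth.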

[5] = system: Trichophyton mentagrophytes; assay: Antifungal activity against Trichophyton mentagrophytes 445 after 120 hrs by broth microdilution method; assay type: functional; conditions: Trichophyton mentagrophytes, 445, 120 h
Procedure, shortened: (§3)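 Trichophyton mentagrophytes was tested by twofold broth microdilution in MOPS-buffered RPMI 1640 with glutamine, pH 7.0, with final DMSO at most 2.5% (v/v). Incubation was static, dark and humid at 35 °C, and plates were read at 72 and 120 h.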

Nakaseomyces glabratus [6] = assay: Antifungal activity against Candida glabrata 20/I after 48 hrs by broth microdilution method; assay type: functional; procedure, shortened: as §1
Escherichia coli = assay: Antibacterial activity against Escherichia coli CCM 4517 after 24 to 48 hrs by broth microdilution method; assay type: functional, organism-based
Procedure, shortened: (§4)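 Strains subcultured on Mueller-Hinton agar at 35 °C and passaged onto MHA before testing. Inoculum suspended in sterile 0.85% saline and adjusted to 0.5 McFarland (1.5×10^8 CFU/mL). Compounds in DMSO (final ≤1% v/v) in Mueller-Hinton broth at pH 7.0, with medium and DMSO-alone controls. Static incubation at 35 °C; MIC taken as 95% growth inhibition versus control at 24 and 48 h.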

Pichia kudriavzevii [7] = assay: Antifungal activity against Candida krusei E28 after 24 hrs by broth microdilution method; assay type: functional; conditions: E28, 24 h; procedure, shortened: as §1
Pseudomonas aeruginosa = assay: Antibacterial activity against Pseudomonas aeruginosa CCM 1961 after 24 to 48 hrs by broth microdilution method; assay type: functional, organism-based; procedure, shortened: as §4
Trichosporon beigelii [8] = assay: Antifungal activity against Trichosporon beigelii 1188 after 48 hrs by broth microdilution method; assay type: functional; conditions: Trichosporon beigelii, 1188, 48 h; procedure, shortened: as §1
Nakaseomyces glabratus [9] = assay: Antifungal activity against Candida glabrata 20/I after 24 hrs by broth microdilution method; assay type: functional; procedure, shortened: as §1
Staphylococcus aureus [10] = assay: Antibacterial activity against methicillin-resistant Staphylococcus aureus H 5996/08 after 24 to 48 hrs by broth microdilution method; assay type: functional, organism-based
Procedure, shortened: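 Strains were subcultured on Mueller-Hinton agar at 35 °C, and the inoculum was suspended in 0.85% saline to 0.5 McFarland (1.5×10^8 CFU/mL). Microdilution was done in Mueller-Hinton broth, pH 7.0, with final DMSO at most 1% (v/v). MIC, set at 95% growth inhibition versus control, was read after 24 and 48 h of static incubation at 35 °C.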

Mycobacterium kansasii = assay: Antimycobacterial activity against Mycobacterium kansasii CNCTC My 235/80 after 6 days by microdilution method; assay type: functional; conditions: CNCTC My 235/80, 144 h
Procedure, shortened: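 Compounds were dissolved in DMSO and diluted in Šula's semisynthetic medium at pH 5.5, at final concentrations of 200 to 3.125 μg/mL in twofold steps; DMSO stayed ≤1% v/v. The strain was added as a suspension in isotonic saline and incubated at 37 °C. Growth was read visually after 6 days; MIC is the lowest concentration that inhibited growth. Pyrazinamide served as standard.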

[11] = system: Staphylococcus epidermidis; assay: Antibacterial activity against Staphylococcus epidermidis H 6966/08 after 24 to 48 hrs by broth microdilution method; assay type: functional, organism-based
Lichtheimia corymbifera [12] = assay: Antifungal activity against Absidia corymbifera 272 after 48 hrs by broth microdilution method; assay type: functional; conditions: Lichtheimia corymbifera, 272, 48 h; procedure, shortened: as §1
Candida tropicalis [13] = assay: Antifungal activity against Candida tropicalis 156 after 24 hrs by broth microdilution method; assay type: functional; conditions: Candida tropicalis, 156, 24 h; procedure, shortened: as §1
Staphylococcus aureus [14] = assay: Antibacterial activity against Staphylococcus aureus CCM 4516/08 after 24 to 48 hrs by broth microdilution method; assay type: functional, organism-based; procedure, shortened: as §4
Candida albicans [15] = assay: Antifungal activity against Candida albicans ATCC 44859 after 24 hrs by broth microdilution method; assay type: functional; conditions: ATCC 44859, 24 h; procedure, shortened: as §1
[16] = system: Trichophyton mentagrophytes; assay: Antifungal activity against Trichophyton mentagrophytes 445 after 72 hrs by broth microdilution method; assay type: functional; conditions: Trichophyton mentagrophytes, 445, 72 h; procedure, shortened: as §3
Klebsiella pneumoniae [17] = assay: Antibacterial activity against ESBL-positive Klebsiella pneumoniae J 14368/08 after 24 to 48 hrs by broth microdilution method; assay type: functional, organism-based
[18] = system: Mycobacterium tuberculosis; assay: Antimycobacterial activity against Mycobacterium tuberculosis H37Rv CNCTC My 331/88 after 14 days by microdilution method; assay type: functional; conditions: H37Rv CNCTC My 331/88, 336 h; procedure, shortened: as §2
Enterobacter sp. = assay: Antibacterial activity against Enterobacter sp. J 14365/ 08 after 24 to 48 hrs by broth microdilution method; assay type: functional, organism-based
Klebsiella pneumoniae [19] = assay: Antibacterial activity against Klebsiella pneumoniae D11750/08 after 24 to 48 hrs by broth microdilution method; assay type: functional, organism-based
Pichia kudriavzevii [20] = assay: Antifungal activity against Candida krusei E28 after 48 hrs by broth microdilution method; assay type: functional; conditions: E28, 48 h; procedure, shortened: as §1
Aspergillus fumigatus [21] = assay: Antifungal activity against Aspergillus fumigatus 231 after 48 hrs by broth microdilution method; assay type: functional; conditions: Aspergillus fumigatus, 231, 48 h; procedure, shortened: as §1
Lichtheimia corymbifera [22] = assay: Antifungal activity against Absidia corymbifera 272 after 24 hrs by broth microdilution method; assay type: functional; conditions: Lichtheimia corymbifera, 272, 24 h; procedure, shortened: as §1
Candida tropicalis [23] = assay: Antifungal activity against Candida tropicalis 156 after 48 hrs by broth microdilution method; assay type: functional; conditions: Candida tropicalis, 156, 48 h; procedure, shortened: as §1
Mycobacterium avium [24] = assay: Antimycobacterial activity against Mycobacterium avium CNCTC My 152/73 after 14 days by microdilution method; assay type: functional; conditions: CNCTC My 152/73, 336 h; procedure, shortened: as §2

Row | Structure (SMILES) | MIC (Trichosporon beigelii [1]) | MIC (Aspergillus fumigatus [2]) | MIC (Candida albicans [3]) | MIC (Mycobacterium avium [4]) | MIC [5] | MIC (Nakaseomyces glabratus [6]) | Activity (Escherichia coli) | MIC (Pichia kudriavzevii [7]) | Activity (Pseudomonas aeruginosa) | MIC (Trichosporon beigelii [8]) | MIC (Nakaseomyces glabratus [9]) | Activity (Staphylococcus aureus [10]) | MIC (Mycobacterium kansasii) | Activity [11] | MIC (Lichtheimia corymbifera [12]) | MIC (Candida tropicalis [13]) | Activity (Staphylococcus aureus [14]) | MIC (Candida albicans [15]) | MIC [16] | Activity (Klebsiella pneumoniae [17]) | also measured
1 | CCCCCNc1nc(C(N)=O)cnc1C#N | > 250 µM | 250 µM (≈ 58.3 µg/mL) | > 250 µM | > 200 µg/mL | > 250 µM | > 250 µM | inactive | 62.5 µM (≈ 14.6 µg/mL) | inactive | > 250 µM | 250 µM (≈ 58.3 µg/mL) | inactive | > 200 µg/mL | inactive | > 250 µM | > 250 µM | inactive | 250 µM (≈ 58.3 µg/mL) | > 250 µM | inactive | MIC [18]: > 200 µg/mL; Activity (Enterobacter sp.): inactive; Activity (Klebsiella pneumoniae [19]): inactive; MIC (Pichia kudriavzevii [20]): 250 µM (≈ 58.3 µg/mL); MIC (Aspergillus fumigatus [21]): > 250 µM; MIC (Lichtheimia corymbifera [22]): 125 µM (≈ 29.2 µg/mL); MIC (Candida tropicalis [23]): > 250 µM; MIC (Mycobacterium avium [24]): > 200 µg/mL
2 | N#Cc1ncc(C(N)=O)nc1Cl | > 500 µM | > 500 µM | 125 µM (≈ 22.8 µg/mL) | 25 µg/mL (≈ 137 µM) | 62.5 µM (≈ 11.4 µg/mL) | > 500 µM | inactive | > 500 µM | inactive | > 500 µM | > 500 µM | inactive | 25 µg/mL (≈ 137 µM) | inactive | 250 µM (≈ 45.6 µg/mL) | > 500 µM | inactive | 125 µM (≈ 22.8 µg/mL) | 62.5 µM (≈ 11.4 µg/mL) | inactive | MIC [18]: 25 µg/mL (≈ 137 µM); Activity (Enterobacter sp.): inactive; Activity (Klebsiella pneumoniae [19]): inactive; MIC (Pichia kudriavzevii [20]): > 500 µM; MIC (Aspergillus fumigatus [21]): > 500 µM; MIC (Lichtheimia corymbifera [22]): 250 µM (≈ 45.6 µg/mL); MIC (Candida tropicalis [23]): > 500 µM; MIC (Mycobacterium avium [24]): 25 µg/mL (≈ 137 µM)
